GSK3 alpha inh – human GSK-3 alpha kinase inhibition | P49840 | ADP-Glo luminescence, 60 min | inhibition, % at 10 µM | 320,000 compounds, 0.1% hits | AID 2650;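 active means more than half of replicates show inhibition above 20%; inconclusive means some but at most half of replicates above 20% inhibition; inactive means no replicate shows inhibition above 20%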;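 further: GST-tagged GSK-3 alpha with peptide substrate and 25 µM ATP; 0% = DMSO neutral wells and 100% = GW8510 positive control wells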
INS-1E GSIS act – primary screen for activators of insulin secretion dependent on glucose, INS-1E cells, GLuc reporter luminescence | INS-1E GLuc reporter insulin secretion, 2-3 h | activation, % at 16.6 µM | 370,000 compounds, 0.61% hits | AID 743287;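 active means lowest replicate activation of at least 40%, so every replicate reaches that level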;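 further: 0% = median of neutral control wells and 100% = median of IBMX positive control wells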
GSK3B inh – inhibitors of human GSK3beta kinase; GST-GSK3beta kinase, ADP-Glo luminescence, 60 min; active compounds read low; activity score (negative = inhibition), % at 10 µM; 300,000 compounds, 0.038% hits; AID 2097;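 active means more than half of replicate wells score below -50%, meaning over 50% inhibition versus plate controls; inconclusive means some replicates but at most half score below -50%; inactive means no replicate scores below -50%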;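 further: 0% = median DMSO wells and -100% = median GW8510 positive control wells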
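Test system: GST-tagged human GSK3beta kinase, cell-free; evaluation: activity score scaled between in-plate DMSO and GW8510 controls; measured by: ADP-Glo luminescence; incubation: 60 min reaction, RT; benchmarks: DMSO and 20 µM GW8510; reagent: peptide substrate plus 25 µM ATP (final); medium: Tris/MgCl2 kinase buffer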
STK33 kinase inh – human STK33 kinase inhibition | 320,000 compounds, 0.073% hits | purified STK33, MBP phosphorylation, ADP-Glo luminescence | inhibition, % at 10 µM | AID 2661 | Q9BYT3;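 active means inhibition at or above 25%, using the most active replicate where run in duplicate; inactive means inhibition below 25%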
Target sequence (Q9BYT3 whole entry, looked up): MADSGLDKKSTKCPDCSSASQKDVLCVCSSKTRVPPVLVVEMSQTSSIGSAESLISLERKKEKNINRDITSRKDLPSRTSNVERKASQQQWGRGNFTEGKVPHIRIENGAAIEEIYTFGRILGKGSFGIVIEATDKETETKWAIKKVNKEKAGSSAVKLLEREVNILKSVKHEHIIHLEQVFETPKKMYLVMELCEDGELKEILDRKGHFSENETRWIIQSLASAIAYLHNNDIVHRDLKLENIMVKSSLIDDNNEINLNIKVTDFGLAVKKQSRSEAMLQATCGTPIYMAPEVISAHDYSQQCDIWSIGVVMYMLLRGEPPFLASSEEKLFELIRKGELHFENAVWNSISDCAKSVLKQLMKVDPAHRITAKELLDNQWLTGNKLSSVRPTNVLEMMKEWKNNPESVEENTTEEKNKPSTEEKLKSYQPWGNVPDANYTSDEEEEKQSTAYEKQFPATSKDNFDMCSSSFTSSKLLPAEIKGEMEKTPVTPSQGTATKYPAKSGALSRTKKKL
HIV Env fusion – HIV envelope-mediated fusion inhibition | HeLa-JRFL Env/CEM21 cell fusion, luciferase | inhibition, % at 12.3 µM | 360,000 compounds, 1.1% hits;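 active means mean replicate inhibition score of at least 50 and every replicate individually at or above 50; inconclusive means only one of the two criteria met; inactive means mean below 50 and not all replicates reaching 50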;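 further: 0% = plate neutral controls and 100% = maraviroc near 300 nM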
CDK5 p35 inh – blocks human CDK5/p35 kinase activity; Recombinant CDK5/p35, ADP-Glo luminescence, 60 min; Q00535+Q15078; 330,000 compounds, 0.01% hits; inhibition, % at 10 µM;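 active means highest replicate inhibition of at least 50% and at least 75% of replicates reaching 50%; inconclusive means only one of the two criteria met; inactive means both criteria failed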;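 further: plate controls were DMSO neutral control for no effect and GW8510 at 10 µM for full effect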
Active calls of the source: *; i = inactive; ? = inconclusive; / = not tested or not shown; [ ] = remark or other dose. An excerpt weighted towards active compounds, which were near 1.4% of everything screened.

SMILES | GSK3 alpha inh | INS-1E GSIS act | GSK3B inh | STK33 kinase inh | HIV Env fusion | CDK5 p35 inh
CCCN1C[C@H](C)[C@H](OC)CN(C)C(=O)c2ccc(NC(=O)Nc3c(C)noc3C)cc2OC[C@@H]1C | / | 11 | / | / | 16[16.7 µM] | /
C[C@H](CO)N1C[C@H](C)[C@H](CN(C)CC2CCCCC2)Oc2ccc(NC(=O)CCN3CCOCC3)cc2C1=O | / | 6 | / | / | 4[16.7 µM] | /
S=C(NCCCc1cnc[nH]1)NCCCN(Cc1ccccc1)c1ccc(Br)cn1 | / | 43 | / | / | 26 | /
CC[C@@H](C)[C@@H](CO[C@@H](Cc1ccccc1)C(=O)N[C@@H](CCS(C)(=O)=O)C(=O)OC(C)C)NCC(N)CS (some centres not stated) | / | / | / | / | -72[16.7 µM] | /
COc1ccc(S(=O)(=O)N[C@H]2CC[C@@H](CC(=O)NCc3ccccc3F)O[C@H]2CO)cc1 | / | 2 | / | / | 1[16.7 µM] | /
CC(=O)Nc1cccc2c1C(=O)NC2=O | 72* | / | 2 | 1 | / | 1
CN1CCSc2ccc(C(=O)Nc3cccc(F)c3)cc21 | -4 | 67* | 4 | -2 | -361 | 0
Cc1cc([N+](=O)[O-])cc2ncccc12 | -2 | 86* | 2 | 1 | / | 0
Fc1ccc(-c2nnc(CN3CCN(c4ncc(C(F)(F)F)cc4Cl)CC3)o2)cc1 | 15 | / | -3 | 9 | 68* | 0
C[C@@H]1CN([C@H](C)CO)C(=O)c2cc(NS(=O)(=O)c3cn(C)cn3)ccc2O[C@@H]1CN(C)C(=O)Nc1ccc2c(c1)OCO2 | / | 14 | / | / | / | /
CN(C)Cc1c(C(=O)N/N=C/c2ccncc2)nnn1-c1nonc1N | 64* | 31 | -29 | 0 | 12 | 1
Cc1ccc(S(=O)(=O)N(C)C[C@@H]2Oc3ccc(NC(=O)CCCCCC(=O)Nc4ccccc4N)cc3CC(=O)N([C@H](C)CO)C[C@@H]2C)cc1 | / | 11 | / | / | 72*[16.7 µM] | /
CCCCOC(=O)C1=C(C)Nc2ncnn2C1c1cc(OC)ccc1OC (configuration not stated) | 0 | / | -1 | -2 | i | -3
COc1ccccc1NC(=O)N[C@@H]1CC[C@@H](CC(=O)N2CCC(Cc3ccccc3)CC2)O[C@H]1CO | / | -18 | / | / | -4[16.7 µM] | /
CCCNC(=O)N(C)C[C@@H]1Oc2cc(-c3cncnc3)ccc2S(=O)(=O)N([C@@H](C)CO)C[C@@H]1C | / | 13 | / | / | / | /
N#C[C@H]1[C@@H](c2ccc(-c3ccccc3)cc2)[C@@H](CO)N1S(=O)(=O)Cc1ccccc1 | / | -25 | / | / | 62*[16.7 µM] | /
C[C@@H]1CN([C@@H](C)CO)C(=O)c2cc(NS(=O)(=O)c3cccs3)ccc2O[C@@H](C)CCCCO[C@H]1CN(C)Cc1ccc2c(c1)OCO2 | / | -7 | / | / | -13[16.7 µM] | /
O=c1c2c([N+](=O)[O-])cc([N+](=O)[O-])cc2sn1-c1ccc(Br)cc1 | -3 | / | / | -1 | / | -1
COc1ccccc1CNS(=O)(=O)c1cc(-c2cc(C)no2)ccc1C(C)C | / | 46* | 3 | 5 | -6 | 0
CCCCCCCCCCCCCCCC[N+](C)(C)CC | 26 | 298* | 1 | 11 | ? | 3
Cc1cc(C)c(C)c(S(=O)(=O)NCc2ccncc2)c1C | -2 | -26 | -2 | -1 | 57* | 0
CN1CCN(CCCNC(=O)c2ccc(/C=C3\Sc4ccccc4N(Cc4ccc(F)cc4)C3=O)cc2)CC1 | / | 76* | -2 | / | 8 | -1
COCCNC(=O)C[C@@H]1C[C@H]2c3cc(NC(=O)Cc4ccncc4)ccc3O[C@H]2[C@@H](CO)O1 | / | 20 | / | / | 0[16.7 µM] | /
Cc1noc(C)c1S(=O)(=O)N(C)C[C@H]1OCCCC[C@H](C)Oc2ccc(NC(=O)Nc3ccc(C(F)(F)F)cc3)cc2C(=O)N([C@H](C)CO)C[C@@H]1C | / | 2 | / | / | 47[16.7 µM] | /
C=C(C)c1cccc(C(C)(C)NC(=O)Nc2ccc(Cl)cn2)c1 | / | -27 | 1 | / | 65* | -1
SMILES | GSK3 alpha inh | INS-1E GSIS act | GSK3B inh | STK33 kinase inh | HIV Env fusion | CDK5 p35 inh
COCC(=O)Nc1ccc2c(c1)C(=O)N(C)C[C@@H](OC)[C@@H](C)CN(C)[C@H](C)CO2 | / | 2 | / | / | 60*[16.7 µM] | /
Cc1onc(-c2ccc(Cl)cc2)c1-c1ccnc(SCC(=O)Nc2cc(Cl)cc(Cl)c2)n1 | -12 | / | 9 | -3 | 75* | -1
COC(=O)c1cn(CC(=O)N2CCN(c3ccccc3)CC2)nn1 | / | / | / | / | -2[16.7 µM] | /
COc1cccc(S(=O)(=O)N[C@@H]2CC[C@H](CC(=O)NC3CCC3)O[C@@H]2CO)c1 | / | 2 | / | / | 8[16.7 µM] | /
Cc1ccc(O)c(C2=NOC(O)(C(F)(F)C(F)F)C2)c1 (configuration not stated) | -3 | -7 | 1 | -1 | 3 | 0
O=C1NC(=O)/C(=C/c2ccco2)N1 | 8 | 14 | / | 1 | -44 | 1
CCCC(=O)Nc1ccc2c(c1)OC[C@H](C)N(C(=O)CN(C)C)C[C@@H](C)[C@H](OC)CN(C)C2=O | / | / | / | / | 58*[16.7 µM] | /
Cc1ccc(SCC(=O)OCC(=O)NCc2cccs2)cc1C | 3 | 6 | -1 | -1 | 0 | 1
CCOC(=O)CC1(CC)Oc2ccccc2N1S(=O)(=O)c1ccc(C)cc1 (configuration not stated) | / | -19 | / | / | 64* | /
Cn1c(=O)c2c(nc(SCC(=O)NCc3ccc4c(c3)OCO4)n2Cc2ccc(Cl)cc2)n(C)c1=O | -2 | / | 1 | -1 | 106* | 3
Cc1ccc(S(=O)(=O)N(C)C[C@@H]2Oc3ccc(NS(=O)(=O)c4c(C)noc4C)cc3CC(=O)N([C@H](C)CO)C[C@@H]2C)cc1 | / | -16 | / | / | 62*[16.7 µM] | /
O=S(=O)(c1ccc(NC(=S)N2CCN(c3ccccc3F)CC2)cc1)N1CCOCC1 | -2 | -5 | 1 | 0 | 59* | 0
C[C@H]1CN([C@@H](C)CO)C(=O)c2ccccc2-c2ccccc2CO[C@H]1CN(C)C(=O)Nc1cccc(F)c1 | / | -16 | / | / | / | /
Cc1ccc2c(c1)nnn2C1CCN(S(=O)(=O)c2ccc(C(=O)N3C(C)CCCC3C)cc2)CC1 (configuration not stated) | / | / | 0 | -2 | 67* | 2

Screening data: PubChem, Broad Institute
